Measurements reported in ChEMBL document CHEMBL1687899, “Structure-activity relationships in nucleotide oligomerization domain 1 (Nod1) agonistic γ-glutamyldiaminopimelic acid derivatives” (J Med Chem, 2011).
pEC50: −log10 of the molar value.

Target: T1, Nucleotide-binding oligomerization domain-containing protein 1 (Homo sapiens, UniProt Q9Y239)
T1 sequence (Q9Y239 whole entry): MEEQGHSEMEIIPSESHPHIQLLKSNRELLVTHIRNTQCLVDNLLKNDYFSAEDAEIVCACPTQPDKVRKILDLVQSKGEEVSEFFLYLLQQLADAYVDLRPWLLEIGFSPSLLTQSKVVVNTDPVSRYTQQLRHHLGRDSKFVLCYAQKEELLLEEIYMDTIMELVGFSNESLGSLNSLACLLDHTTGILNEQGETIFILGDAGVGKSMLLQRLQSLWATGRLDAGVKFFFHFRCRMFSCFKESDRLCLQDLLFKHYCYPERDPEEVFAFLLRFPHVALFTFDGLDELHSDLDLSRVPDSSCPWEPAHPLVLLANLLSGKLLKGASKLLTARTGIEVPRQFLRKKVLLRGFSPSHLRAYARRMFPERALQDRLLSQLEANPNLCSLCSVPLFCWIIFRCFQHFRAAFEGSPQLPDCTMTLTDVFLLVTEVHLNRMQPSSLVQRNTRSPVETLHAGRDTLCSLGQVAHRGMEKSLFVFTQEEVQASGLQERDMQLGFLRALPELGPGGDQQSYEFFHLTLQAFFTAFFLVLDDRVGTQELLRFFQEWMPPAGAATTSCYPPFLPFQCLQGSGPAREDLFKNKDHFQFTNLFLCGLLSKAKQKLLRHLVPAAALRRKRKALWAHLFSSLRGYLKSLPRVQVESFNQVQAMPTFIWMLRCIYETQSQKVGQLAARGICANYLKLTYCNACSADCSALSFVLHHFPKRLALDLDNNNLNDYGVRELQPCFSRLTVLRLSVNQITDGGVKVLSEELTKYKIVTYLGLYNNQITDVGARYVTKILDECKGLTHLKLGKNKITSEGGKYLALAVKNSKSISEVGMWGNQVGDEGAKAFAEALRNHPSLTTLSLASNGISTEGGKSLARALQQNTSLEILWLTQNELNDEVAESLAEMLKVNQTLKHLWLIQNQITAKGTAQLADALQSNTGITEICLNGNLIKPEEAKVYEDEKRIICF
Assay: Agonist activity at human NOD-1 expressed in human HEK293 cells assessed as NF-kappaB induction by spectrophotometric analysis
Type: functional, cell-based
Method in brief: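 HEK-Blue cells (HEK293 stably transfected with human Nod1 and an NF-κB/AP-1-inducible secreted alkaline phosphatase reporter) were kept in selection medium with zeocin and normocin. Cells at ~10^5 cells/mL were grown to confluency and then given graded compound concentrations. Supernatant sAP was read spectrophotometrically at 620 nm with an alkaline phosphatase-specific chromogen.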

| SMILES | pEC50 |
| --- | --- |
| CCCCCCCCCCCOC(=O)[C@@H](CCC(=O)NC(CCCC(N)C(=O)O)C(=O)O)NC(=O)CCCCCCCCCCC (stereo partly drawn) | 9.87 |
| CCCCCCCCCCCC(=O)NC(CCCC(NC(=O)CC[C@@H](N)C(=O)O)C(=O)O)C(=O)O (stereo partly drawn) | 9.26 |
| CCCCCCCCN(CCCCCCCC)[C@H](CCC(=O)NC(CCCC(N)C(=O)O)C(=O)O)C(=O)O (stereo partly drawn) | 9.70 |
| CCCCCCCCCCCC(=O)N[C@H](CCC(=O)NC(CCCCC(=O)O)C(=O)O)C(=O)O (stereo partly drawn) | < 7.00 |
| CCCCCCCCCCCCCCCCN(CCCCCCCCCCCCCCCC)[C@H](CCC(=O)NC(CCCC(N)C(=O)O)C(=O)O)C(=O)O (stereo partly drawn) | 9.92 |
| CCCCCCCCCCCC(=O)NC(CCCC(NC(=O)CC[C@@H](NC(=O)CCCCCCCCCCC)C(=O)O)C(=O)O)C(=O)O (stereo partly drawn) | 9.24 |
| CCCCCCCCCCCC(=O)N[C@H](CCC(=O)NCCCC[C@@H](N)C(=O)O)C(=O)O | 9.43 |

Other lines, results leading:

| pEC50 | SMILES |
| --- | --- |
| 10.16 | CCCCCCCCCCCC(=O)N[C@H](CCC(=O)NC(CCCC(N)C(=O)O)C(=O)O)C(=O)OCC (stereo partly drawn) |
| < 7.00 | CCCCCCCCCCCC(=O)N[C@H](CCC(=O)NCCCCCN)C(=O)O |
| 8.76 | CCCCCCCCCCCC(=O)N[C@H](CCC(=O)NC1CCCCNC1=O)C(=O)O (stereo partly drawn) |
| 8.88 | CCCCCCCCCCCC(=O)N[C@H](CCC(=O)NC(CCCC1NC(N)=NC1=O)C(=O)O)C(=O)O (stereo partly drawn) |
| 10.18 | CCCCCCCCCCCOC(=O)[C@H](N)CCC(=O)NC(CCCC(N)C(=O)O)C(=O)O (stereo partly drawn) |
| 9.62 | CCCCCCCCCCCOC(=O)[C@@H](CCC(=O)NC(CCCC(N)C(=O)O)C(=O)O)NC(=N)N (stereo partly drawn) |
